# DDE Tn7 FP inh: DD(E)-Tn7 binding inhibition, primary FP screen. 370,000 compounds, 0.13% hits. P02675. FP displacement of FITC-Tn7 peptide from fibrin DD(E); 0% = median of compound wells per plate. inhibition, % at 8.3 µM;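 active means inhibition above the mean of compounds falling within the control limits plus 3 SD of them, cut at about 14% in these data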;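 further: 0% = plate median of compound wells and 100% = 10 µM Aha-Tn7 peptide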
#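 Assay system: Human clot-derived fibrin DD(E) complex | Buffer or medium: Tris/NaCl/CaCl2 buffer, pH 7.8 | Repeats: One replicate per compound | Benchmarks: Aha-Tn7 high control | Measure: % inhibition scaled between sample-field median and high-control FP | Schedule: 10 min plus 3 h, room temperature | Signal: Fluorescence polarization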
# LEDGF integ inh: blocks HIV-1 LEDGF/p75-dependent DNA integration; inhibition, % at 3.7 µM; TR-FRET IN-LEDGF/p75 DNA integration, Eu/Cy5; 370,000 compounds, 0.64% hits; AID 743269;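 active means inhibition above the screen-wide mean plus 3 SD, cut at about 13% in these data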;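 further: signal is the Cy5 over europium emission ratio at 671 and 618 nm; 0% = plate median of compound wells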
# MBD2 inh: MBD2-methylated oligo binding inhibition; Q9UBB5; TR-FRET, MBD2 binding to methylated oligonucleotide; inhibition, % at 4.4 µM; 370,000 compounds, 0.31% hits; AID 686964; in the data active means inhibition above about 13%
# DDE Tn6 FP inh: disrupts Tn6 cyclic peptide binding to fibrin D-Dimer-E complex. inhibition, % at 8.3 µM. Fibrin DD(E) TRITC-Tn6 fluorescence polarization displacement. 370,000 compounds, 0.21% hits. P02675;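 active means inhibition above a per-campaign cutoff: mean of compounds within control limits plus 3 SD, cut at about 15% in these data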;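 further: 0% = median of all compound wells on the plate and 100% = blocking peptide control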
# UHRF1 MBD2 ctr: blocks human UHRF1 binding to methylated DNA. UHRF1 binding to methylated oligo, TR-FRET. 370,000 compounds, 0.75% hits. inhibition, % at 4.4 µM. Q96T88; in the data active means inhibition above about 21%;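 further: UHRF1 SRA domain binding a hemimethylated CpG hairpin DNA probe; 0% = median of test compound wells and 100% = reference inhibitor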
# TDP2 absorb: TDP2 (human) inhibition, absorbance primary screen; O95551; recombinant TDP2, T5PNP hydrolysis, p-nitrophenol absorbance 415 nm; inhibition, % at 12.8 µM; 370,000 compounds, 0.34% hits; AID 720702;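 active means inhibition above the mean of all tested compounds plus 3 SD, set per campaign, cut at about 25% in these data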;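 further: 0% = DMSO with enzyme and 100% = buffer with substrate but no TDP2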
# Target sequence (O95551 whole entry, looked up): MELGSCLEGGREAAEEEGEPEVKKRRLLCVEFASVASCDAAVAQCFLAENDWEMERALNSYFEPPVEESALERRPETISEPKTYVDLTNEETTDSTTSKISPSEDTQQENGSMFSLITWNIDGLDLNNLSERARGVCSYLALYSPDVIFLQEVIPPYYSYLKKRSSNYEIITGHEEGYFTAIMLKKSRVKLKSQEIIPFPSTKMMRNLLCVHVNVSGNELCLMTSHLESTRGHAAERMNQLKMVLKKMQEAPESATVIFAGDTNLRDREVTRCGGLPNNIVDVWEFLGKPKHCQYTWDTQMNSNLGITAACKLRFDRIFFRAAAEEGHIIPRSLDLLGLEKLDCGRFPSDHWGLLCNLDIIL
#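 System – recombinant human TDP2 · Amount – 120 nM TDP2 per well · Buffer or medium – Mg2+-containing Tris-HCl buffer, pH 7.5 · Reagent – T5PNP substrate, 5 mM · Dosing – 12.8 µM single point, 1% DMSO · Incubation – 2 h at 37 °C · Measured by – epi absorbance · Read-out basis – percent inhibition · Benchmarks – high control without enzyme, low control DMSO plus TDP2 · Repeats – singlicate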
# IN multimer act: activates HIV-1 integrase multimerization in LEDGF counter-screen; AID 1053131; shares compounds with LEDGF integ inh; activation, % at 7.7 µM; TR-FRET HIV-1 integrase multimerization, biochemical; 2,000 compounds, 17% hits; in the data active means activation above about 8.9%
# TRFRET interf: TR-FRET optical interference, LEDGF/p75 integration counter-screen; shares compounds with LEDGF integ inh; inhibition, % at 7.7 µM; TR-FRET optical interference counterscreen, HIV-1 IN multimerization; 2,000 tested, under 10 active;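 active means inhibition above the mean over all tested compounds plus 3 SD, which no compound reached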;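 further: 0% = integrase with antibodies and DMSO and 100% = antibodies without integrase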
# LEDGF integ conf: confirmation of HIV-1 LEDGF/p75-dependent integration inhibitors | inhibition, % at 3.7 µM | shares compounds with LEDGF integ inh | TR-FRET LEDGF/p75-dependent HIV-1 integration, biochemical | 2,000 compounds, 36% hits; in the data active means inhibition above about 14%
# Active calls of the source: *; nt = no result given. Compounds with a hit are over-represented: about 1.9% of the library has one in this group of screens.
SMILES,DDE Tn7 FP inh,LEDGF integ inh,MBD2 inh,DDE Tn6 FP inh,UHRF1 MBD2 ctr,TDP2 absorb,IN multimer act,TRFRET interf,LEDGF integ conf
CN(c1ccc(C(=O)COC(=O)C2CC2)cc1)S(C)(=O)=O,2,31*,2,1,2,6,0,0,1
C[C@H]1c2cccc(O)c2C(=O)C2C(=O)C3(O)C(=O)C(C(N)=O)C(=O)[C@@H](N(C)C)[C@@H]3[C@@H](O)[C@@H]21 (some centres undefined),10,8,-3,-8,1,-1,nt,nt,nt
Cc1cc(CNC(=O)Cn2cc([N+](=O)[O-])cn2)c2ccccc2n1,-3,17*,0,0,-2,8,-2,8,6
CC(=O)Nc1ccc2c(c1)nc(CCN1CCN(C)CC1)n2C,0,-4,4,4,1,4,nt,nt,nt
C=CCCC1CN(Cc2ccc(OC)cc2)S(=O)(=O)c2c(cccc2N(C)S(=O)(=O)c2ccc(C)cc2)O1 (centres undefined),12,89*,0,3,-2,10,2,-10,-8
COc1cc(NC(=O)NC2CCCCN(Cc3ccc(Cl)cc3)C2=O)cc(OC)c1 (centres undefined),13,-3,0,1,1,16,nt,nt,nt
COC(=O)[C@]12C[C@H](CC(=O)N3CCOCC3)C(=O)N(CCC3=CCCCC3)C1=C[C@H](C(C)(C)C)O[C@@H]2C,1,4,1,-1,0,4,nt,nt,nt
O=C(CSc1nc2ccccc2o1)NC(=O)NCc1ccccc1,-1,29*,0,-1,3,1,1,-4,0
C#CCNC(=O)C[C@H]1C[C@@]2(C(=O)OC)C(=C[C@H](COCc3ccccc3)O[C@@H]2C)N(CCC2=CCCCC2)C1=O,5,-1,-3,-4,5,-2,nt,nt,nt
Cc1cccc(CCNC(=O)CSc2nc3c([nH]2)c(=O)n(C)c(=O)n3C)c1,11,-1,-3,1,0,4,nt,nt,nt
O=C(OCC#CCSc1nnc(-c2cccc3ncccc23)o1)c1ccc(F)cc1,11,-1,-4,-3,0,12,nt,nt,nt
COc1cc(NC(=O)CN2CCCCCC2)cc(OC)c1,4,19*,0,-2,-1,2,1,-2,-11
COc1cc(-c2cc(=O)c3c(O)c(OC)c(OC)c(O)c3o2)ccc1O,1,25*,-1,-8,-3,1,27*,-136,22*
COc1cccc(-n2c(SCc3cc(=O)oc4cc(O)c(O)cc34)nc3ccccc3c2=O)c1,0,27*,7,-7,15,-11,14*,-50,72*
Cc1ccccc1C(=O)N[C@@H](Cc1cccnc1)C(=O)N1CCC[C@H]1C(=O)NCCc1ccccc1Cl,8,-2,4,-4,-1,3,nt,nt,nt
O=C(NNc1ccccc1[N+](=O)[O-])Nc1ccc(Cl)c(Cl)c1,6,-3,0,-10,1,-15,nt,nt,nt
COc1c(O)c(O)c2oc(-c3ccccc3)cc(=O)c2c1OC,0,-8,3,-10,-2,-5,nt,nt,nt
N#CC1=C2SCN(Cc3ccco3)CN2C(=O)CC1c1cccc2ccccc12 (centres undefined),0,55*,-1,4,-3,14,5,-24,3
CN(C)c1ccc(O)c2c1CC1CC3C(N(C)C)C(=O)C(C(N)=O)=C(O)[C@@]3(O)C(=O)C1=C2O (some centres undefined),0,22*,7,-10,13,-6,10.0*,-50,2
CNC(=O)CSc1nc2ccccc2c(=O)n1-c1cc(OC)ccc1OC,2,18*,-2,7,0,-5,-2,12,-9
Cc1ccc2nc3n(c(=O)c2c1)-c1ccccc1C(=O)NC3CC(C)C (centres undefined),-6,-2,1,5,5,-3,nt,nt,nt
COc1ccc(-n2c(SCC(=O)Nc3ccccc3)nc(O)cc2=O)cc1,-1,53*,6,1,0,0,0,-1,-3
CN(C)c1ccc(O)c2c1CC1CC3[C@@H](N(C)C)C(=O)C(C(N)=O)C(=O)[C@]3(O)C(=O)C1C2=O (some centres undefined),2,37*,4,-10,11,5,5,-25,7
CCOC(=O)C1CCN(C(=O)c2ccc(N(C)S(C)(=O)=O)cc2)CC1,7,-3,-3,6,1,1,nt,nt,nt
COc1ccc(NC(=O)CN2CCN(CC(=O)Nc3cc(OC)cc(OC)c3)CC2)cc1,2,2,4,7,3,-5,nt,nt,nt
SMILES,DDE Tn7 FP inh,LEDGF integ inh,MBD2 inh,DDE Tn6 FP inh,UHRF1 MBD2 ctr,TDP2 absorb,IN multimer act,TRFRET interf,LEDGF integ conf
CCNC(=O)CSc1nc2ccccc2c(=O)n1-c1cc(OC)ccc1OC,-2,1,1,-1,2,2,nt,nt,nt
CCCCC(=O)Nc1ccc2c(c1)nc(CCN1CCN(C)CC1)n2C,-4,82*,-8,-9,1,-9,2,-9,3
Cc1cc(CNC(=O)C(C)n2cc([N+](=O)[O-])cn2)c2ccccc2n1 (centres undefined),2,-4,4,0,1,12,nt,nt,nt
O=C1NC(=O)C(c2ccccc2[N+](=O)[O-])=C1Nc1ccc(O)c(Cl)c1,8,26*,-11,8,-4,18,5,-19,1
COc1ccc(-n2c(SCC(=O)Nc3ccc(S(=O)(=O)Nc4cc(C)nc(C)n4)cc3)nnc2-c2ccco2)cc1,2,-4,0,-5,2,-4,nt,nt,nt
COc1cccc(C2C(C#N)=C(N)Oc3cc(N)ccc32)c1OC (centres undefined),-3,15*,0,-4,-8,11,3,-9,-9
CCc1ccc(C2CC(=O)N3CN(c4ccccc4)CSC3=C2C#N)cc1 (centres undefined),8,0,-1,6,1,-3,nt,nt,nt
Cc1cc(C)cc(NC(=O)OC2CC3CC2[C@H]2CCCCN2[C@H]3C)c1 (some centres undefined),4,5,2,2,1,-8,nt,nt,nt
